Experimental data of several laboratories.
Lines come from different studies, so protocols differ.
Target: Mitogen-activated protein kinase kinase kinase 9 (MAP3K9, Homo sapiens, UniProt P80192)

SMILES | test | conditions | measurement | value
COc1cccc(CNC(=O)c2nc3scc(COCc4ccc(C(=O)O)cc4)c3c(=O)[nH]2)c1 | cell-free assay, competition with immobilised ligand | 1 µM | remaining binding | 100%
O=C1Nc2ccc(Cl)cc2C1=Cc1cc(Cl)c(O)c(Cl)c1 | cell-free assay | 0.5 µM | remaining signal | 102%
CNC(=O)c1cc(Oc2ccc(NC(=O)Nc3ccc(Cl)c(C(F)(F)F)c3)cc2)ccn1 | enzyme activity, inhibitor | 10 µM | inhibition | 23%
NS(=O)(=O)c1ccc(CNc2nc(Nc3cccc(CN4CCOCC4)c3)ncc2C2CC2)cc1 | enzyme activity, inhibitor, radiometric | 1 µM | remaining activity | 72%
Cn1c(=O)n(-c2ccc(C(C)(C)C#N)cc2)c2c3cc(-c4cnc5ccccc5c4)ccc3ncc21 | enzyme activity, inhibitor | 10 µM | remaining activity | 67%
C[C@H](c1ccnc(Nc2nc3ccc(-c4cc(N(C)C)ncn4)cc3[nH]2)c1)N1CCN(C(=O)CC(F)(F)F)CC1 | cell-free assay, competition with immobilised ligand | 0.1 µM | remaining binding | 100%
O=C1NC(=O)c2cc(Nc3ccc(F)cc3)c(Nc3ccc(F)cc3)cc21 | cell-free assay | 0.5 µM | remaining signal | 102%
O=C(NCCCNc1nc(Nc2cccc(CN3CCOCC3)c2)ncc1C1CC1)C1CCC1 | enzyme activity, inhibitor, radiometric | 1 µM | remaining activity | 19%
COc1cc2ncnc(Nc3ccc(Oc4ccccc4)cc3C)c2cc1OC | enzyme activity, inhibitor | 1 µM | inhibition | 9%
CN(C)CC#Cc1ccc(OCCCc2sc(N3CCc4cccc(C(=O)Nc5nc6ccccc6s5)c4C3)nc2C(=O)O)c(F)c1 | cell-free assay, competition with immobilised ligand | 1 µM | remaining binding | 92%
Cc1ccc(C(=O)NCc2ccsc2)cc1C#Cc1cn(C(C)C)c2ncnc(N)c12 | enzyme activity, inhibitor | 1 µM | activity vs control | 25%
Cc1nn(CC(F)(F)F)cc1Nc1ncc(Br)c(NCc2ccc(S(N)(=O)=O)cc2)n1 | enzyme activity, inhibitor, radiometric | 1 µM | remaining activity | 80%
CC(C)c1ccc(NC(=O)c2cccs2)c(-c2nc3ccccc3[nH]c2=O)c1 | enzyme activity, inhibitor | 1 µM | activity vs control | 92%
O=C(O)c1cc(-c2ccc(C3CCNCC3)cc2)c2ccc(-c3ccc(C(F)(F)F)cc3)cc2c1 | cell-free assay, competition with immobilised ligand | 1 µM | remaining binding | 100%
Cc1ccc(Nc2nccc(N(C)c3ccc4c(C)n(C)nc4c3)n2)cc1S(N)(=O)=O | enzyme activity, inhibitor | 10 µM | inhibition | 92%
O=C(Nc1cccc(Nc2ncc(Br)c(NCCc3cnc[nH]3)n2)c1)N1CCCC1 | enzyme activity, inhibitor, radiometric | 1 µM | remaining activity | 5%
CC/C(=N\NC(=O)NCc1cccc(O)c1)c1ccc(O)c(C)c1O | enzyme activity, inhibitor | 0.1 µM | inhibition | 5.1%
c1ccc(CNc2nc(N3CCOc4ccccc43)nc3c2CCCC3)cc1 | target engagement in cells, inhibitor, chemoproteomics | 20 mM | inhibition | 3.8%
N#CCCc1ccc2c(c1)-c1[nH]c3ccc([N+](=O)[O-])cc3c1CC(=O)N2 | cell-free assay | 0.5 µM | remaining signal | 18.2%
C[C@@H]1CN(c2cc(-c3nn(C)c4ccc(OC5(C)CC5)cc34)ncn2)C[C@H](C)O1 | cell-free assay, competition with immobilised ligand | 1 µM | remaining binding | 100%
COc1cccc2c(NCc3ccccc3)nc(-n3c(N)nc4ccccc43)nc12 | target engagement in cells, inhibitor, chemoproteomics | 20 mM | inhibition | 11.3%
NS(=O)(=O)c1ccc(CNc2nc(Nc3cccc(NC(=O)N4CCCC4)c3)ncc2Br)cc1 | enzyme activity, inhibitor, radiometric | 1 µM | remaining activity | 30%
CN(c1ccnc(CNc2nc(Nc3ccc4c(c3)CC(=O)N4)ncc2C(F)(F)F)n1)S(C)(=O)=O | cell-free assay, competition with immobilised ligand | 1 µM | remaining binding | 41%
CCOc1cc(-c2nncn2C)ccc1Nc1ncc2cc(C)nc(NCC(C)(C)C)c2n1 | enzyme activity, inhibitor, FRET | 1 µM | inhibition | 38%
O=C(NCCCNc1nc(Nc2cccc(NC(=O)N3CCCC3)c2)ncc1I)c1cccs1 | enzyme activity, inhibitor, radiometric | 1 µM | remaining activity | 4%
CNC(=O)Nc1ccc2c(c1)[C@@]1(CC2)OC(=O)N(CC(=O)N(Cc2ccc(F)cc2)[C@@H](C)C(F)(F)F)C1=O | cell-free assay, competition with immobilised ligand | 1 µM | remaining binding | 100%
Cc1nn(CC(F)(F)F)cc1Nc1nccc(NCCCNC(=O)C2CCC2)n1 | enzyme activity, inhibitor, radiometric | 1 µM | remaining activity | 85%
CO[C@H]1CC[C@H](CNc2ccc(S(=O)(=O)NC(=O)c3ccc(N4CCN(CC5=C(c6ccc(Cl)cc6)CC(C)(C)CC5)CC4)cc3Oc3cnc4[nH]ccc4c3)cc2[N+](=O)[O-])CC1 | cell-free assay, competition with immobilised ligand | 1 µM | remaining binding | 84%
NS(=O)(=O)c1ccc(CNc2nc(Nc3cccc(CN4CCOCC4)c3)ncc2Br)cc1 | enzyme activity, inhibitor, radiometric | 1 µM | remaining activity | 25%
COc1cc(Nc2cnc(C#N)c(O[C@H](C)CN(C)C)n2)ncc1-c1cnn(C)c1 | enzyme activity, inhibitor, radiometric | 1 µM | remaining activity | 92%
